Source: ChEMBL document CHEMBL3421608, “Discovery and optimization of a novel series of Dyrk1B kinase inhibitors to explore a MEK resistance hypothesis” (J Med Chem, 2015)
In brackets after ≈: the same amount, converted by molar mass. Activity calls are given as the source filed them. The calls are words filed in the database; no cut-off is given here.

Experiments:
[1] = Aqueous solubility of the compound at pH 7.4; format: physicochemical; conditions: buffer
[2] = Oral bioavailability in Wistar Han rat at 3 umol/kg; format: ADME, organism-based; conditions: in vivo
[3] = target: Insulin-like growth factor 1 receptor (Homo sapiens, UniProt P08069); assay: Inhibition of human recombinant N-terminal His6-tagged IGF-1R using fluorescence substrate after 80 mins by caliper off-chip incubation mobility shift assay
Insulin-like growth factor 1 receptor, sequence (P08069 31-736 limits assumed): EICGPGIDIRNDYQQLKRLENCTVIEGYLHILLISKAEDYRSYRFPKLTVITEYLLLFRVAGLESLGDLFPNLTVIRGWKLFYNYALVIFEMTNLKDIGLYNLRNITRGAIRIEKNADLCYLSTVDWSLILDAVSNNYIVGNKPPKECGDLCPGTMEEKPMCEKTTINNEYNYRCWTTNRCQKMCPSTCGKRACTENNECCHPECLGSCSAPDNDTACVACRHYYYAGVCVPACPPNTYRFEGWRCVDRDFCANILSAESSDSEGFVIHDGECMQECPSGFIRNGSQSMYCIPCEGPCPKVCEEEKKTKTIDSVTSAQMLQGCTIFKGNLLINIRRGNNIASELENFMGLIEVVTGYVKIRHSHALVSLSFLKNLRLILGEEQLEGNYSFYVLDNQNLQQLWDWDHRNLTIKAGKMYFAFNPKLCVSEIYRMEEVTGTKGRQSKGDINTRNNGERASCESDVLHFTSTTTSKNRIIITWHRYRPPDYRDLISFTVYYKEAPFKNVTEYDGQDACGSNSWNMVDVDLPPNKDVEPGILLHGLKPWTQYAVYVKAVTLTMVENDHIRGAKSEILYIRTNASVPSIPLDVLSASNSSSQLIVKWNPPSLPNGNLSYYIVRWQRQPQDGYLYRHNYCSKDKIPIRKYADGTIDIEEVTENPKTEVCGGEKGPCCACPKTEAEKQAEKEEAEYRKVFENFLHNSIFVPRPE
Insulin-like growth factor 1 receptor, sequence (P08069 741-1367 limits assumed): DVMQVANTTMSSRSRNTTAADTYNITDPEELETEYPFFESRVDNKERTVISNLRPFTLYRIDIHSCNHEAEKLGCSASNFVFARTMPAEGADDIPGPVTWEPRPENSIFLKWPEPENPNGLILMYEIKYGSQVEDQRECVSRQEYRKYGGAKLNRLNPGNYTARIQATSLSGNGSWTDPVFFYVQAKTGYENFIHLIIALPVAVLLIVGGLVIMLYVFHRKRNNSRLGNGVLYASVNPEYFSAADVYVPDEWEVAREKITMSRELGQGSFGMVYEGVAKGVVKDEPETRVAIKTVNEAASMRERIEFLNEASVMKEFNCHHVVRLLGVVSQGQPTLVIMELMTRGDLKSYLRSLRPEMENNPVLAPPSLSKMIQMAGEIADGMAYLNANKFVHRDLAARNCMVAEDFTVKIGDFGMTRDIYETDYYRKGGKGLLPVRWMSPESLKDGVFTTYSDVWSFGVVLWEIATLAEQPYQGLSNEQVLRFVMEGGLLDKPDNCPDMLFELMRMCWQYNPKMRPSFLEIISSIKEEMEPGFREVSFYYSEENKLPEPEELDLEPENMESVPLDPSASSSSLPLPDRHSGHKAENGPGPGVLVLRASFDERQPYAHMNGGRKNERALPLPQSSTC

A-375 = assay: Cytotoxicity against human A375 cells at 1.33 uM after 72 hrs by calcein green AM/propidium iodide staining-based assay in presence of AZD6244 relative to control; format: functional, cell-based
Method in brief: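 A375 melanoma cells treated with AZD6244 with or without Dyrk1B inhibitor at 1.33 μM for 72 h. Viability by calcein green AM and propidium iodide staining; percentage of dead cells is mean and SEM of at least two separate experiments.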

[4] = Clearance in Wistar Han rat plasma at 2 umol/kg; format: ADME, cell-free
[5] = target: T1, Dual specificity tyrosine-phosphorylation-regulated kinase 2 (Homo sapiens, UniProt Q92630); assay: Inhibition of Dyrk2 (unknown origin)
T1 sequence (Q92630 whole entry): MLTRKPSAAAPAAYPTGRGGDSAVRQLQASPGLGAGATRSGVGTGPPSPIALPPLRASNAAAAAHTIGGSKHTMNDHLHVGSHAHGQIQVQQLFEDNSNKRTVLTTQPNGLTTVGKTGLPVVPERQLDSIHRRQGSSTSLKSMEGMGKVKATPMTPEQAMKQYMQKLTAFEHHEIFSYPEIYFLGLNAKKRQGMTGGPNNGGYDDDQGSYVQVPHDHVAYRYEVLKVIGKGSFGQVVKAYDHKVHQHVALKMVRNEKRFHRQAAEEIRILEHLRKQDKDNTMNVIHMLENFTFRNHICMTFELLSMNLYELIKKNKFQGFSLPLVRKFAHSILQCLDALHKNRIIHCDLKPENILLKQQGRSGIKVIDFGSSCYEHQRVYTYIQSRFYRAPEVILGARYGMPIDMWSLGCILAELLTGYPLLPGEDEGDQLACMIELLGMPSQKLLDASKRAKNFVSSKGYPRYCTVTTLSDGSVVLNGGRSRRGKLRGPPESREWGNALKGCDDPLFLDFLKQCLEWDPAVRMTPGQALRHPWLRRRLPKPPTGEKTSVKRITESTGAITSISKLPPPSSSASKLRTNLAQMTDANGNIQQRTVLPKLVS

[6] = target: Cyclin-dependent kinase 2 (Homo sapiens, UniProt P24941); assay: Inhibition of human recombinant full length C-terminal His6-tagged CDK2 expressed in baculovirus infected Sf21 insect cells using fluorescence substrate after 60 mins by caliper off-chip incubation mobility shift assay
[7] = Intrinsic clearance in Wistar Han rat hepatocytes assessed per 10^6 cells; format: ADME, cell-based, Hepatocyte; conditions: read-out: CLH
Method in brief: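 Intrinsic clearance in Wistar Han rat hepatocytes, expressed as μL/min/1 × 10⁶ cells.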

[8] = target: T2, Dual specificity tyrosine-phosphorylation-regulated kinase 1B (Homo sapiens, UniProt Q9Y463); assay: Inhibition of human full length C-terminal c-Myc tagged Dyrk1B phosphorylation overexpressed in monkey COS1 cells after 5 hrs by ELISA; format: cell-based, COS-1
T2 sequence (Q9Y463 whole entry): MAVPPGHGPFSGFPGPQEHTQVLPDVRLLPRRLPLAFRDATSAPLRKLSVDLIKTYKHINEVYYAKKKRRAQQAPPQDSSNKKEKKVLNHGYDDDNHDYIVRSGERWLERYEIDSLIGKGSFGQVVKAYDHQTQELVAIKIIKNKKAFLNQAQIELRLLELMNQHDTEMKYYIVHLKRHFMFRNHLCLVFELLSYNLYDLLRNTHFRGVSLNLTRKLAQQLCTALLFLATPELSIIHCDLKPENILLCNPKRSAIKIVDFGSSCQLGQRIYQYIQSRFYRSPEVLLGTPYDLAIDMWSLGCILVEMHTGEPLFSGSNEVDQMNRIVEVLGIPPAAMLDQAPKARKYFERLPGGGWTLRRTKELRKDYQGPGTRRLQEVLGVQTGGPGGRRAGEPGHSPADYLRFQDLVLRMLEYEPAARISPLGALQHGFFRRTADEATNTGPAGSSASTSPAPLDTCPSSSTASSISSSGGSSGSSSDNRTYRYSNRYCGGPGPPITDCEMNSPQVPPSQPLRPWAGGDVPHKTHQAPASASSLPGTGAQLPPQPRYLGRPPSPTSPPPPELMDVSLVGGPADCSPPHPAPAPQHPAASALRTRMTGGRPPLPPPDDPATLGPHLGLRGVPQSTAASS

[9] = target: T2, Dual specificity tyrosine-phosphorylation-regulated kinase 1B; assay: Inhibition of recombinant Dyrk1B (unknown origin) using FITC-Asp-His-Thr-Gly-Phe-Leu-Thr-Glu-Tyr-Val-Ala-Thr-Arg-NH2 as substrate after 60 mins
[10] = Permeability across human Caco2 cells; format: ADME, cell-based; conditions: caco-2

## COc1cc(N2CCN(C)CC2)ccc1Nc1nccc(-c2cn(C)c3cnccc23)n1
[1]
  solubility: > 755 µM
[2]
  bioavailability: 22%
[3]
  IC50: 0.779 µM
A-375
  Activity: inactive
[4]
  clearance: 27 mL/min/kg
[5]
  IC50: 0.19 µM
[6]
  IC50: 4.47 µM
[7]
  hepatocyte CLint: 18 µL/min/1e6 cells

## Cn1cc(-c2ccnc(-c3ccc(S(C)(=O)=O)cc3)n2)c2ccncc21
[1]
  solubility: 2 µM (≈ 0.729 µg/mL)
[2]
  bioavailability: 37%
[8]
  IC50: 0.81 µM
[3]
  IC50: > 10 µM
[9]
  IC50: 0.012 µM
[4]
  clearance: 23 mL/min/kg
[10]
  permeability: permeable
[6]
  IC50: > 100 µM
[7]
  hepatocyte CLint: 8 µL/min/1e6 cells
